Compound activity deposited in PubChem BioAssay by Johns Hopkins Ion Channel Center.
Shown are actives, neighbours in structure and some others; about 2.3% of the full set was active somewhere.
TRPC6 activator – mouse TRPC6 channel activators, primary screen, cell-based, HEK293, membrane potential dye; HEK293-TRPC6 membrane potential dye fluorescence; active compounds read high; Short transient receptor potential channel 6 (Mus musculus), Q61143; B-score at 10 µM; 310,000 compounds, 0.13% hits;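 active = B-score of the integrated fluorescence ratio above library mean plus 3 SD, and starting fluorescence ratio within library mean plus 5 SD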;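 note: higher score means more depolarization so channel activation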
TRPC6 inhibitor – mouse TRPC6 channel inhibitors, primary screen, cell-based, HEK293, membrane potential dye; Short transient receptor potential channel 6 (Mus musculus), Q61143; ACh-evoked depolarization; active compounds read low; B-score at 10 µM; 310,000 compounds, 1.1% hits;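 active = B-score under library mean minus 3 SD, initial fluorescence not abnormally high, positive integrated signal ratio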;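 note: B-score derived from integrated fluorescence ratio over the kinetic read; more negative B-score means stronger inhibition of depolarization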
TRPC4 act – activators of mouse TRPC4 channel, primary screen, Fluo4 calcium, HEK293 TRPC4beta/mu-opioid cells | Short transient receptor potential channel 4 (Mus musculus), Q9QUQ5 | Fluo4 calcium fluorescence; active compounds read high | B-score at 10 µM | 310,000 compounds, 0.49% hits;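 active = B-score above 5 SD of library B-scores, and initial fluorescence ratio not above library mean plus 5 SD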;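 note: positive B-score marks a calcium rise read as TRPC4 activation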
Target sequence (Q9QUQ5 whole entry, looked up): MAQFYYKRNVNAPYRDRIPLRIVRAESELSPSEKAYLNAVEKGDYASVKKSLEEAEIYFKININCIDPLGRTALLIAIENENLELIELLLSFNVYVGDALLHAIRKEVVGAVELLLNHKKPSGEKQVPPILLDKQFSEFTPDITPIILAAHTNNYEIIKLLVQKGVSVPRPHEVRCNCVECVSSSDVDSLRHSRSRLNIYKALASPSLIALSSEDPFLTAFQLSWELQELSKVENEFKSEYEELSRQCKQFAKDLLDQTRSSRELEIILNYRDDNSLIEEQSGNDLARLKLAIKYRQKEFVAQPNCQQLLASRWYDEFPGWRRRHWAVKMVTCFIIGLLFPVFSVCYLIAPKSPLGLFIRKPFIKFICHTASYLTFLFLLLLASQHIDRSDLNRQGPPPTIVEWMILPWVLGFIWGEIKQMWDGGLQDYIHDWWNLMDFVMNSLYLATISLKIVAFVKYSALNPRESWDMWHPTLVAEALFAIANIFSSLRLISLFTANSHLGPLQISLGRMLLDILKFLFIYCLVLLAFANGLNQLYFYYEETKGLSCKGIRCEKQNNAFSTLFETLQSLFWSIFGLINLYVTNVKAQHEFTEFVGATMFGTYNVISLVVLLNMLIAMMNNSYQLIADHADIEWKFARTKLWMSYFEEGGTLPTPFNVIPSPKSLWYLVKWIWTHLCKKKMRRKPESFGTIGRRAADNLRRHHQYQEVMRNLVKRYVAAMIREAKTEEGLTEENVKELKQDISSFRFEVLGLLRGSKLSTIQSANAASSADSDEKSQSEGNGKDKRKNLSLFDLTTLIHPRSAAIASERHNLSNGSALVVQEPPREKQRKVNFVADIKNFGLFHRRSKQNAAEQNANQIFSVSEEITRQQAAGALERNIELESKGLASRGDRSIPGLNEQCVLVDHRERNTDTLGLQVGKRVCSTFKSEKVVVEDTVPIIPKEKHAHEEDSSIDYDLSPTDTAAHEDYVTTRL
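Test system: HEK293 cells stably co-expressing mouse TRPC4beta and mu-opioid receptor | Schedule: Fluo4 dye loading 45 min at room temperature, 110 s recording | Measured by: Kinetic Fluo4 calcium fluorescence, 5 s baseline at 1 Hz | Evaluation: B score of integrated ratio | Controls: Buffer (low) and maximal DAMGO (high)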
TRPC4 PAM – positive allosteric modulators of TRPC4, primary screen, cell-based, mouse TRPC4beta, HEK293 mu-opioid, Fluo-4 calcium; B-score at 10 µM; DAMGO EC20, Fluo-4 Ca2+ flux; active compounds read high; 310,000 compounds, 0.42% hits; Short transient receptor potential channel 4 (Mus musculus), Q9QUQ5;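 active = B-score of calcium response area above 5 SD of library B-scores, with initial fluorescence ratio within 5 SD of library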
TRPC4 block – inhibitors of mouse TRPC4 channel, primary screen, Fluo4 calcium, HEK293 TRPC4beta/mu-opioid cells. DAMGO-evoked Fluo4 calcium flux; active compounds read low. B-score at 10 µM. 300,000 compounds, 0.39% hits;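 active = B-score over 3 SD under the library average, no early fluorescence shift, positive overall ratio signal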
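Assay system – HEK293 line stably carrying TRPC4beta and mu-opioid receptor · Doses – single dose · Detection – Fluo4 calcium-dye fluorescence, kinetic read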
TRPC4 spec 2 – second selectivity test of TRPC6 inhibitors: effect on mouse TRPC4 | shares compounds with TRPC6 inhibitor | HEK293 TRPC4/MOR, membrane potential dye fluorescence; channel activated by saturating DAMGO dose | inhibition, % at 10 µM | 920 compounds, 42% hits | AID 2776;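 active = compounds whose fluorescence signal differed from control wells by over 3 SD, either direction, in both duplicate plates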
TRPC4 spec – mouse TRPC4 modulation by TRPC6 hits, confirmation, selectivity assay for TRPC6 inhibitor project, cell-based, HEK293 TRPC4/mu-opioid, membrane potential dye. shares compounds with TRPC6 inhibitor. membrane potential fluorescence. activity change, negative = inhibition, % at 10 µM. 920 compounds, 61% hits. AID 2777, 2010;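 active = rise or fall in signal beyond 3 SD of buffer-only wells in both replicate plates, either sign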;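 note: integrated kinetic ratio of fluorescence range over baseline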
HEK293 MPD ctr 2-1 – nonspecific membrane potential effects, parental HEK293, confirmation, counter-screen for TRPC6 inhibitor project, cell-based, second counter screen; parental HEK293 membrane potential dye fluorescence; maximal acetylcholine challenge after compound addition; AID 2779, 2010; shares compounds with TRPC6 inhibitor; 920 compounds, 31% hits; signal change vs control, % at 10 µM;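 active = membrane potential signal moving either way by over 3 SD of the maximum-effect control, in both duplicate plates, meaning non-specific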
HEK293 MPD ctr-1 – membrane potential modulation in parental HEK293, confirmation, counter-screen for TRPC6 inhibitor project, cell-based; 920 compounds, 60% hits; parental HEK293 membrane potential dye fluorescence; membrane potential signal change, % at 10 µM; shares compounds with TRPC6 inhibitor;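 active = membrane potential signal shifting up or down by more than 3 SD of buffer-only wells, on both duplicate plates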
HEK293 MPD ctr-2 – parental HEK293 membrane potential modulation, confirmation, counter-screen for TRPC6 modulator project, cell-based | shares compounds with TRPC6 inhibitor | membrane potential dye fluorescence | membrane potential signal change, % at 10 µM | 2,400 compounds, 51% hits | AID 488924, 2010;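 active = membrane potential signal moves up or down beyond 5 SD from buffer-only wells, on both duplicate plates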
HEK293 MPD ctr 2-2 – parental HEK293 nonspecific activity of TRPC6 modulators, second screen | shares compounds with TRPC6 inhibitor | membrane potential dye fluorescence; after compound, maximal acetylcholine stimulation | inhibition, % at 10 µM | 2,400 compounds, 14% hits;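 active = membrane potential signal drops by more than 5 SD from the mean control signal, in both duplicate plates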
TRPC4/MOR mod – TRPC4 modulation by TRPC6 hit compounds, confirmation, selectivity assay for TRPC6 modulator project, cell-based, HEK293 TRPC4/mu-opioid, membrane potential dye, mouse | shares compounds with TRPC6 inhibitor | membrane potential fluorescence | percent change from control (negative = decrease, positive = increase), % at 10 µM | 2,400 compounds, 69% hits | AID 488927, 2010;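 active = membrane potential signal moved up or down beyond 5 SD of buffer control wells, in both duplicate plates, actives on both sides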
TRPC4/MOR inh 2 – mouse TRPC4 off-target activity of TRPC6 modulators, second screen. AID 488928. shares compounds with TRPC6 inhibitor. HEK293 TRPC4/mu-opioid, membrane potential dye fluorescence; stimulated with maximal-effect DAMGO. 2,400 compounds, 55% hits. inhibition, % at 10 µM;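 active = drop in membrane potential signal beyond 5 SD of the control wells in both duplicate plates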;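 note: TRPC4 counter screen for TRPC6 hits run under conditions tuned for TRPC6 not TRPC4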
TRPC6 inh conf – mouse TRPC6 channel inhibitors, confirmation, HEK293 cells, membrane potential dye, duplicate | 3,300 compounds, 43% hits | inhibition, % at 10 µM | ACh-evoked depolarization | shares compounds with TRPC6 inhibitor | AID 488960, 2010;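 active = fluorescence ratio falls more than 5 SD below the full-stimulation control mean, in both duplicate runs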;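 note: integrated fluorescence ratio of peak minus minimum over baseline after agonist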
TRPC6 act conf – mouse TRPC6 channel activators, confirmation, HEK293 cells, membrane potential dye, duplicate. shares compounds with TRPC6 inhibitor. HEK293-TRPC6 membrane potential dye fluorescence, FDSS. activation, % at 10 µM. 2,800 compounds, 11% hits. AID 488961, 2010;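 active = ratio signal rise beyond 5 SD above unstimulated control wells' mean, seen in both duplicate runs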
A number is an active result; n = inactive; x = no result shown; + = active, no number.

SMILES	TRPC6 activator	TRPC6 inhibitor	TRPC4 act	TRPC4 PAM	TRPC4 block	HEK293 MPD ctr-2	HEK293 MPD ctr 2-2	TRPC4/MOR mod	TRPC4/MOR inh 2	TRPC6 inh conf	TRPC6 act conf	others
Cc1ccc2c(CN3CCN(S(=O)(=O)c4ccc5c(c4)OCCO5)CC3)cc(=O)oc2c1C	n	-5.6	n	n	n	n	n	n	n	n	n
c1ccc(Cn2c(-c3ccccc3)c[n+]3c2SCCC3)cc1	n	-9.9	n	n	n	x	x	x	x	68%	n	TRPC4 spec 2=n;TRPC4 spec=n;HEK293 MPD ctr 2-1=40%;HEK293 MPD ctr-1=n
CCN(CC)c1ccc(-c2nc3cnccc3n2C)cc1	n	-5.9	n	n	n	-170%	n	-30%	34%	n	n
CCCCCCCCCn1c2c(c(=N)c3c1CCC3)CCC2	n	-6.3	n	n	n	-169%	n	-21%	36%	n	n
COc1cc2c(cc1OC)C(c1ccc(Cl)cc1)=NCC2	n	-6.2	n	n	n	-275%	n	-40%	52%	44%	n
CCNCC(=O)N1c2ccccc2CCc2ccc(NC(=O)OC(C)C)cc21	n	n	n	n	n	x	x	x	x	x	x
C=CCN(C(=O)CC(NC(C)=O)c1ccccc1)c1nc(-c2ccc(S(C)(=O)=O)cc2)cs1 (stereo not given)	n	-6.48	n	n	n	n	n	n	n	n	n
CCCCn1c(N)c(N(CCOC)C(=O)c2sc3cc(F)ccc3c2Cl)c(=O)[nH]c1=O	n	n	n	n	n	x	x	x	x	x	x
CCC1Cc2c(nc(N)c3c(N)nc(N4CCCCC4)c(C#N)c23)O1 (stereo not given)	n	n	n	n	n	x	x	x	x	x	x
CC1(C)CC(=O)c2cnc(NC3CC3)nc2C1	n	n	n	n	n	x	x	x	x	x	x
COc1ccc(-c2cn3cc([N+](=O)[O-])ccc3n2)cc1OC	n	-5	n	n	n	-111%	n	-22%	30%	n	n
Cc1ccc(CNC(=O)C2CCCN2S(=O)(=O)c2ccc(Cl)cc2)cc1 (stereo not given)	n	-5.44	n	n	n	n	n	n	n	n	n
Cc1ccc(S(=O)(=O)N2CCCC2=O)c(C)c1N(C)S(C)(=O)=O	n	n	n	n	n	x	x	x	x	x	x
C=C(C)CSc1nc2sc3c(c2c(=O)n1C1CCCCC1)CCN(C)C3	n	-7.5	n	n	n	n	n	-20%	n	n	n
Cn1c(=O)c(Nc2ccc(O)cc2)c2c3c(cccc31)C(=O)c1ccccc1-2	n	-6	n	n	n	n	n	-27%	59%	n	n
O=C(Cn1[nH]c(=O)c2ccccc2c1=O)OCC(=O)N1CCc2ccccc2C1	n	-7.3	n	n	n	x	x	x	x	n	x	TRPC4 spec 2=n;TRPC4 spec=7.2%;HEK293 MPD ctr 2-1=n;HEK293 MPD ctr-1=4.2%
Cc1noc(C)c1C(=O)OCC(=O)C12CC3CC(CC(C3)C1)C2	n	n	n	n	n	x	x	x	x	x	x
CC(=O)Nc1ccc(OCc2nnc(-c3ccc(Cl)cc3)o2)cc1	n	-6.3	n	n	n	n	n	n	n	n	n
CN1CCC(OC(=O)COc2ccc(Br)cc2)CC1	n	-5.5	n	n	n	n	n	13%	n	n	x
O=C1CN(C(=O)/C=C/c2cccc(Cl)c2)c2ccccc2N1	n	-6.7	n	n	n	x	x	x	x	n	n	TRPC4 spec 2=n;TRPC4 spec=n;HEK293 MPD ctr 2-1=n;HEK293 MPD ctr-1=n
Cc1ccnn1CCC(=O)O	n	n	n	n	n	x	x	x	x	x	x
CC(=O)c1ccccc1C(=O)N1CCCC(N2CCN(Cc3ccc4c(c3)OCO4)CC2)C1 (stereo not given)	n	n	n	n	n	x	x	x	x	x	x
CCCSc1nnc(NC(=O)c2sc3nc(-c4cccs4)ccc3c2N)s1	n	n	n	n	n	x	x	x	x	x	x
CCCCCCn1c2c(c(=N)c3c1CCC3)CCC2	n	-8.5	n	n	n	x	x	x	x	78%	n	TRPC4 spec 2=69%;TRPC4 spec=-25%;HEK293 MPD ctr 2-1=-12%;HEK293 MPD ctr-1=-452%
O=C(Nc1cccc(CNCCc2c[nH]c3ccccc23)c1)c1ccccc1Cl	n	-6.54	n	n	n	n	n	-15.0%	80.0%	55.0%	n
Cc1cc(C)n2nc(C(=O)N/N=C/c3ccco3)nc2n1	n	-6.56	n	n	n	-275.0%	n	-50.0%	32.5%	n	n
Cc1ccc2c(cnn2C(=O)CCC(=O)N2CCCCC2)c1	n	n	n	n	n	x	x	x	x	x	x
O=C(Nc1ccc2oc(=O)ccc2c1)c1cccnc1	n	-6.3	n	n	n	-180%	n	-31%	n	n	n
